Reference: ChEMBL document CHEMBL1127574, “Design and synthesis of ellipticinium salts and 1,2-dihydroellipticines with high selectivities against human CNS cancers in vitro” (1994)

Experiments:
Format in all cases: functional
A549 [1] = experiment: Tested in vitro for cytotoxicity in A549/ATCC cell lines; conditions: Homo sapiens
Outline: (§1)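 Compounds dissolved in DMSO, then diluted 500-fold into aqueous medium. The resulting aqueous solutions or suspensions were added to the cultured human tumour cell lines, and the cells were exposed for 48 h. Growth was read colorimetrically in one of two ways: a metabolic assay in which viable cells reduce a tetrazolium salt to a formazan dye, or a protein stain for total cellular protein.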

A498 = experiment: Tested in vitro for cytotoxicity in A498 cell line of Renal cancer; conditions: Homo sapiens, read-out: Log TGI (converted); outline: as §1
ACHN = experiment: Tested in vitro for cytotoxicity in ACHN cell line of Renal cancer; conditions: Homo sapiens, read-out: Log TGI (converted); outline: as §1
A549 [2] = experiment: Tested in vitro for cytotoxicity in A549/ATCC cell line of Non-Small Cell Lung Cancer; conditions: Homo sapiens, read-out: Log TGI (converted); outline: as §1
CAKI-1 [3] = experiment: Tested in vitro for cytotoxicity in CAKI-1 cell lines; conditions: Homo sapiens; outline: as §1
CCRF-CEM [4] = experiment: Tested in vitro for cytotoxicity in CCRF-CEM cell line of Leukemia; conditions: Homo sapiens, read-out: Log TGI (converted); outline: as §1
CCRF-CEM [5] = experiment: Tested in vitro for cytotoxicity in CCRF-CEM cell lines; conditions: Homo sapiens; outline: as §1
COLO 205 = experiment: Tested in vitro for cytotoxicity in COLO 205 cell line of Colon Cancer; conditions: Homo sapiens, read-out: Log TGI (converted); outline: as §1
CAKI-1 [6] = experiment: Tested in vitro for cytotoxicity in CAKI-1 cell line of Renal cancer; conditions: Homo sapiens, read-out: Log TGI (converted); outline: as §1
DMS-114 [7] = experiment: Tested in vitro for cytotoxicity in DMS114 cell lines; conditions: Homo sapiens; outline: as §1
DLD-1 = experiment: Tested in vitro for cytotoxicity in DLD-1 cell line of Colon Cancer; conditions: Homo sapiens, read-out: Log TGI (converted); outline: as §1
DMS-114 [8] = experiment: Tested in vitro for cytotoxicity in DMS114 cell line of Small Cell Lung Cancer; conditions: Homo sapiens, read-out: Log TGI (converted); outline: as §1
DMS-273 = experiment: Tested in vitro for cytotoxicity in DMS273 cell line of Small Cell Lung Cancer; conditions: Homo sapiens, read-out: Log TGI (converted); outline: as §1
HCT-15 = experiment: Tested in vitro for cytotoxicity in HCT-15 cell line of Colon Cancer; conditions: Homo sapiens, read-out: Log TGI (converted); outline: as §1
HOP-62 = experiment: Tested in vitro for cytotoxicity in HOP-62 cell line of Non-Small Cell Lung Cancer; conditions: Homo sapiens, read-out: Log TGI (converted); outline: as §1
HL-60 = experiment: Tested in vitro for cytotoxicity in HL-60(TB) cell line of Leukemia; conditions: Homo sapiens, read-out: Log TGI (converted)
Outline: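 Compounds were dissolved in DMSO and diluted 500-fold in aqueous medium. Aliquots of the resulting solution or suspension were added to the cultured cells for 48 h. Growth was read colorimetrically, either by tetrazolium reduction to formazan in viable cells or by a total-protein stain.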

HCC 2998 = experiment: Tested in vitro for cytotoxicity in HCC2998 cell line of Colon Cancer; conditions: Homo sapiens, read-out: Log TGI (converted); outline: as §1
HOP-18 = experiment: Tested in vitro for cytotoxicity in HOP-18 cell line of Non-Small Cell Lung Cancer; conditions: Homo sapiens, read-out: Log TGI (converted); outline: as §1
HT-29 = experiment: Tested in vitro for cytotoxicity in HT-29 cell line of Colon Cancer; conditions: Homo sapiens, read-out: Log TGI (converted); outline: as §1
HOP-92 = experiment: Tested in vitro for cytotoxicity in HOP-92 cell line of Non-Small Cell Lung Cancer; conditions: Homo sapiens, read-out: Log TGI (converted); outline: as §1
IGROV-1 [9] = experiment: Tested in vitro for cytotoxicity in IGROV1 cell lines; conditions: Homo sapiens; outline: as §1
IGROV-1 [10] = experiment: Tested in vitro for cytotoxicity in IGROV1 cell line of Ovarian Cancer; conditions: Homo sapiens, read-out: Log TGI (converted); outline: as §1
K562 = experiment: Tested in vitro for cytotoxicity in K-562 cell line of Leukemia; conditions: Homo sapiens, read-out: Log TGI (converted); outline: as §1
KM12 = experiment: Tested in vitro for cytotoxicity in KM12 cell line of Colon Cancer; conditions: Homo sapiens, read-out: Log TGI (converted); outline: as §1
M19-MEL = experiment: Tested in vitro for cytotoxicity in M19-MEL cell line of Melanoma; conditions: Homo sapiens, read-out: Log TGI (converted); outline: as §1
M14 = experiment: Tested in vitro for cytotoxicity in M14 cell line of Melanoma; conditions: Homo sapiens, read-out: Log TGI (converted); outline: as §1
LOX IMVI = experiment: Tested in vitro for cytotoxicity in LOX IMVI cell line of Melanoma; conditions: Homo sapiens, read-out: Log TGI (converted); outline: as §1
LXFL 529 = experiment: Tested in vitro for cytotoxicity in LXFL-529 cell line of Non-Small Cell Lung Cancer; conditions: Homo sapiens, read-out: Log TGI (converted); outline: as §1
Malme-3M [11] = experiment: Tested in vitro for cytotoxicity in MALME-3M; conditions: Homo sapiens; outline: as §1
Malme-3M [12] = experiment: Tested in vitro for cytotoxicity in MALME-3M cell line of Melanoma; conditions: Homo sapiens, read-out: Log TGI (converted); outline: as §1
NCI-H522 = experiment: Tested in vitro for cytotoxicity in NCI-H522 cell line of Non-Small Cell Lung Cancer; conditions: Homo sapiens, read-out: Log TGI (converted); outline: as §1

COc1ccc2[nH]c3c(C)c4c(c(C)c3c2c1)CN(C)C=C4
GI50 (A549 [1]): 0.993 µM | TGI (A498): 63.1 µM | TGI (ACHN): 63.1 µM | TGI (A549 [2]): 50.1 µM | GI50 (CAKI-1 [3]): 20.1 µM | TGI (CCRF-CEM [4]): 15.8 µM | GI50 (CCRF-CEM [5]): 2.64 µM | TGI (COLO 205): 5.01 µM | TGI (CAKI-1 [6]): 31.6 µM | GI50 (DMS-114 [7]): 0.525 µM | TGI (DLD-1): 20 µM | TGI (DMS-114 [8]): 2.51 µM | TGI (DMS-273): 12.6 µM | TGI (HCT-15): > 100 µM | TGI (HOP-62): 3.16 µM | TGI (HL-60): 63.1 µM | TGI (HCC 2998): 12.6 µM | TGI (HOP-18): 39.8 µM | TGI (HT-29): 25.1 µM | TGI (HOP-92): 25.1 µM | GI50 (IGROV-1 [9]): 1.68 µM | TGI (IGROV-1 [10]): 39.8 µM | TGI (K562): > 100 µM | TGI (KM12): 15.8 µM | TGI (M19-MEL): 2.51 µM | TGI (M14): 25.1 µM | TGI (LOX IMVI): 25.1 µM | TGI (LXFL 529): 5.01 µM | GI50 (Malme-3M [11]): 1.44 µM | TGI (Malme-3M [12]): 5.01 µM | TGI (NCI-H522): 5.01 µM
